Reference: ChEMBL document CHEMBL1133253, “Improved antibacterial activities of coumarin antibiotics bearing 5',5'-dialkylnoviose: biological activity of RU79115” (Bioorg Med Chem Lett, 2000)
In brackets after ≈: the same amount, converted by molar mass.

How the values were obtained:
Assay type in all cases: functional
[1] = tested on: Enterococcus; experiment: Minimum inhibitory concentration evaluated against enterococci species resistant to vancomycin [65]*
[2] = tested on: Streptococcus sp.; experiment: In vitro anti-streptococcal activity against Streptococci species (viridans) [25]* expressed as geometric mean
[3] = tested on: Mus musculus; experiment: Protective dose of subcutaneously administered compound against intraperitoneally-induced septicaemia model (Staphylococcus aureus GR56 strain resistant to oxacillin) in murine; conditions: sc, read-out: PD50
Procedure, shortened: (§1)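 Murine septicaemia was induced by intraperitoneal infection, and the compound was given subcutaneously. PD50 was derived by probit analysis.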

[4] = tested on: Staphylococcus sp.; experiment: Minimum inhibitory concentration evaluated against Staphylococcus species resistant to oxacillin [66]*
Procedure, shortened: (§2)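 Two-fold agar dilution MIC, in µg/mL, against Staphylococcus panels grouped by resistance phenotype (oxacillin and/or ofloxacin resistant). Per-panel values are reported as the geometric mean and MIC90 across strains; the strain count per panel is given in brackets.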

[5] = tested on: Mus musculus; experiment: Minimum inhibitory concentration of the subcutaneously administered compound evaluated against Staphylococcus aureus GR56 strain resistant to oxacillin in mice
[6] = tested on: Mus musculus; experiment: Minimum inhibitory concentration of the subcutaneously administered compound evaluated against vancomycin resistant Enterococci faecium D3HM4 strain in mice
[7] = tested on: Streptococcus sp.; experiment: In vitro anti-streptococcal activity against Streptococci species [38]* expressed as geometric mean
[8] = tested on: Staphylococcus sp.; experiment: Minimum inhibitory concentration evaluated against Staphylococcus species resistant to ofloxacin [59]*; procedure, shortened: as §2
[9] = tested on: Enterococcus; experiment: In vitro anti-enterococcal activity against enterococci species resistant to vancomycin and teicoplanin [17]* expressed as geometric mean
[10] = tested on: Mus musculus; experiment: Protective dose of subcutaneously administered compound against intraperitoneally-induced septicaemia model (vancomycin resistant Enterococci faecium D3AP9 strain ) in murine; conditions: sc, read-out: PD50; procedure, shortened: as §1
[11] = Minimum inhibitory concentration evaluated against pneumococci resistant to penicillin [29]*
[12] = tested on: Mus musculus; experiment: Protective dose of subcutaneously administered compound against intraperitoneally-induced septicaemia model (Staphylococcus aureus HT18) in murine; conditions: sc, read-out: PD50; procedure, shortened: as §1
[13] = tested on: Mus musculus; experiment: Protective dose of subcutaneously administered compound against intraperitoneally-induced septicaemia model (vancomycin resistant Enterococci faecium D3HM4 strain ) in murine; conditions: sc, read-out: PD50; procedure, shortened: as §1
[14] = tested on: Mus musculus; experiment: Minimum inhibitory concentration of the subcutaneously administered compound evaluated against Staphylococcus aureus HT-18 strain in mice
[15] = tested on: Streptococcus sp.; experiment: Minimum inhibitory concentration evaluated against Streptococci species (viridans) [25]*
[16] = tested on: Staphylococcus sp.; experiment: In vitro anti-staphylococcal activity against Staphylococcus species [91]* expressed as geometric mean
Procedure, shortened: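 Two-fold agar-dilution MICs (µg/mL) were run on a panel of staphylococcal isolates and summarised as the geometric mean across strains.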

[17] = tested on: Mus musculus; experiment: Minimum inhibitory concentration of the subcutaneously administered compound evaluated against […] A1UC1 strain in mice
[18] = tested on: Mus musculus; experiment: Protective dose of subcutaneously administered compound against intraperitoneally-induced septicaemia model (Enterococci faecalis D2HT6 strain) in murine; conditions: sc, read-out: PD50; procedure, shortened: as §1
[19] = tested on: Mus musculus; experiment: Minimum inhibitory concentration of the subcutaneously administered compound evaluated against Enterococci faecium D3HT7 strain in mice
[20] = tested on: Staphylococcus sp.; experiment: Minimum inhibitory concentration evaluated against Staphylococcus species resistant to oxacillin and ofloxacin [47]*; procedure, shortened: as §2
[21] = tested on: Mus musculus; experiment: Protective dose of subcutaneously administered compound against intraperitoneally-induced septicaemia model ([…] B1HT3 strain) in murine; conditions: sc, read-out: PD50; procedure, shortened: as §1
[22] = tested on: Mus musculus; experiment: Minimum inhibitory concentration of the subcutaneously administered compound evaluated against vancomycin resistant Enterococci faecium D3HT12 strain in mice
[23] = tested on: Streptococcus sp.; experiment: Minimum inhibitory concentration evaluated against Streptococci species [38]*
[24] = tested on: Enterococcus; experiment: In vitro anti-enterococcal activity against enterococci species resistant to vancomycin [65]* expressed as geometric mean
[25] = tested on: Mus musculus; experiment: Minimum inhibitory concentration of the subcutaneously administered compound evaluated against Enterococci faecalis D2HT6 strain in mice
[26] = tested on: pneumococci; experiment: In vitro anti-streptococcal activity against pneumococci resistant to penicillin [29]* expressed as geometric mean
[27] = tested on: Enterococcus; experiment: In vitro anti-enterococcal activity against enterococci species susceptible to vancomycin [26]* expressed as geometric mean
[28] = tested on: Staphylococcus sp.; experiment: In vitro anti-staphylococcal activity against Staphylococcus species resistant to oxacillin [66]* expressed as geometric mean; procedure, shortened: as §2
[29] = tested on: Mus musculus; experiment: Protective dose of subcutaneously administered compound against intraperitoneally-induced septicaemia model (vancomycin resistant Enterococci faecium D3HM3 strain ) in murine; conditions: sc, read-out: PD50; procedure, shortened: as §1
[30] = tested on: Enterococcus; experiment: Minimum inhibitory concentration evaluated against enterococci species resistant to vancomycin and teicoplanin [17]*
[31] = tested on: Mus musculus; experiment: Protective dose of subcutaneously administered compound against intraperitoneally-induced septicaemia model ([…] A1UC1 strain) in murine; conditions: sc, read-out: PD50; procedure, shortened: as §1
[32] = tested on: Staphylococcus sp.; experiment: In vitro anti-staphylococcal activity against Staphylococcus species resistant to ofloxacin [59]* expressed as geometric mean; procedure, shortened: as §2
[33] = tested on: Staphylococcus sp.; experiment: Minimum inhibitory concentration evaluated against Staphylococcus species [91]*; procedure, shortened: as §2
[34] = tested on: Mus musculus; experiment: Minimum inhibitory concentration of the subcutaneously administered compound evaluated against vancomycin resistant Enterococci faecium D3AP9 strain in mice
[35] = tested on: Mus musculus; experiment: Protective dose of subcutaneously administered compound against intraperitoneally-induced septicaemia model (vancomycin resistant Enterococci faecium D3HT12 strain ) in murine; conditions: sc, read-out: PD50; procedure, shortened: as §1
[36] = tested on: Enterococcus; experiment: Minimum inhibitory concentration evaluated against enterococci species susceptible to vancomycin [26]*
[37] = tested on: Mus musculus; experiment: Protective dose of subcutaneously administered compound against intraperitoneally-induced septicaemia model (Enterococci faecium D3HT7 strain ) in murine; conditions: sc, read-out: PD50; procedure, shortened: as §1
[38] = tested on: Mus musculus; experiment: Minimum inhibitory concentration of the subcutaneously administered compound evaluated against […] B1HT3 strain in mice
[39] = tested on: Staphylococcus sp.; experiment: In vitro anti-staphylococcal activity against Staphylococcus species resistant to oxacillin and ofloxacin[47]* expressed as geometric mean; procedure, shortened: as §2
[40] = tested on: Mus musculus; experiment: Protective dose of orally administered compound against intraperitoneally-induced septicaemia model ( vancomycin resistant Enterococci faecium D3HM4 strain) in murine; conditions: po, read-out: PD50
Procedure, shortened: (§3)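 PD50 was measured in a murine septicaemia model, with infection induced intraperitoneally with the named Gram-positive strain. Test compound was given orally and the PD50 was calculated by the probit method.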

[41] = tested on: Mus musculus; experiment: Minimum inhibitory concentration of the subcutaneously administered compound evaluated against Staphylococcus aureus HT-17 strain in mice (SC)
[42] = tested on: Mus musculus; experiment: Protective dose of subcutaneously administered compound against intraperitoneally-induced septicaemia model (Staphylococcus aureus GO3) in murine; conditions: sc, read-out: PD50; procedure, shortened: as §1
[43] = tested on: Mus musculus; experiment: Minimum inhibitory concentration of the subcutaneously administered compound evaluated against […] PW3 strain in mice (SC)
[44] = tested on: Mus musculus; experiment: Minimum inhibitory concentration of the subcutaneously administered compound evaluated against Staphylococcus aureus GO3 strain in mice (SC)
[45] = tested on: Mus musculus; experiment: Protective dose of orally administered compound against intraperitoneally-induced septicaemia model ( vancomycin resistant Enterococci faecium D3HM3 strain) in murine; conditions: po, read-out: PD50; procedure, shortened: as §3
[46] = tested on: Mus musculus; experiment: Protective dose of subcutaneously administered compound against intraperitoneally-induced septicaemia model ([…] PW3 strain) in murine; conditions: sc, read-out: PD50; procedure, shortened: as §1
[47] = tested on: Mus musculus; experiment: Protective dose of orally administered compound against intraperitoneally-induced septicaemia model (Enterococci faecium D3HT7 strain) in murine; conditions: po, read-out: PD50
[48] = tested on: Mus musculus; experiment: Protective dose of orally administered compound against intraperitoneally-induced septicaemia model (Enterococci faecalis D2HT6 strain) in murine; conditions: po, read-out: PD50; procedure, shortened: as §3
[49] = tested on: Mus musculus; experiment: Protective dose of orally administered compound against intraperitoneally-induced septicaemia model ( vancomycin resistant Enterococci faecium D3HT12 strain) in murine; conditions: po, read-out: PD50; procedure, shortened: as §3
[50] = tested on: Mus musculus; experiment: Protective dose of subcutaneously administered compound against intraperitoneally-induced septicaemia model (Staphylococcus aureus HT-17) in murine; conditions: sc, read-out: PD50; procedure, shortened: as §1

Compound: CC(=O)NC[C@H]1CN(c2ccc(N3CCN(C(=O)CO)CC3)c(F)c2)C(=O)O1 [EPEREZOLID]
- MIC90 [1]: 1.2 µg/mL (≈ 3.04 µM)
- GM [2]: 0.39
- ED50 [3]: 5 mg/kg
- MIC90 [4]: 1.2 µg/mL (≈ 3.04 µM)
- MIC [5]: 1.2 µg/mL (≈ 3.04 µM)
- MIC [6]: 0.3 µg/mL (≈ 0.761 µM)
- GM [7]: 0.52
- MIC90 [8]: 1.2 µg/mL (≈ 3.04 µM)
- GM [9]: 0.43
- ED50 [10]: 8.7 mg/kg
- MIC90 [11]: 0.3 µg/mL (≈ 0.761 µM)
- ED50 [12]: 20 mg/kg
- ED50 [13]: 27.2 mg/kg
- MIC [14]: 0.6 µg/mL (≈ 1.52 µM)
- MIC90 [15]: 1.2 µg/mL (≈ 3.04 µM)
- GM [16]: 0.74
- MIC [17]: < 0.15 µg/mL
- ED50 [18]: 6.4 mg/kg
- MIC [19]: 0.6 µg/mL (≈ 1.52 µM)
- MIC90 [20]: 1.2 µg/mL (≈ 3.04 µM)
- ED50 [21]: > 50 mg/kg
- MIC [22]: 0.3 µg/mL (≈ 0.761 µM)
- MIC90 [23]: 0.6 µg/mL (≈ 1.52 µM)
- GM [24]: 0.72
- MIC [25]: 0.6 µg/mL (≈ 1.52 µM)
- GM [26]: 0.25
- GM [27]: 0.51
- GM [28]: 0.73
- ED50 [29]: 2.8 mg/kg
- MIC90 [30]: 1.2 µg/mL (≈ 3.04 µM)
- ED50 [31]: 22.8 mg/kg
- GM [32]: 0.71
- MIC90 [33]: 1.2 µg/mL (≈ 3.04 µM)
- MIC [34]: 1.2 µg/mL (≈ 3.04 µM)
- ED50 [35]: 1.5 mg/kg
- MIC90 [36]: 0.6 µg/mL (≈ 1.52 µM)
- ED50 [37]: 3 mg/kg
- MIC [38]: 0.6 µg/mL (≈ 1.52 µM)
- GM [39]: 0.72

Compound: CC(=O)NC[C@H]1CN(c2ccc(N3CCOCC3)c(F)c2)C(=O)O1 [LINEZOLID]
- ED50 [40]: 8.6 mg/kg
- MIC [41]: 1.2 µg/mL (≈ 3.56 µM)
- ED50 [42]: 8.7 mg/kg
- MIC [43]: 1.2 µg/mL (≈ 3.56 µM)
- MIC [44]: 2.5 µg/mL (≈ 7.41 µM)
- ED50 [45]: 2.1 mg/kg
- ED50 [46]: 3 mg/kg
- ED50 [47]: 2.4 mg/kg
- ED50 [48]: 4.2 mg/kg
- ED50 [49]: 1.8 mg/kg
- ED50 [50]: 5.8 mg/kg
